Test results as given in ChEMBL document CHEMBL1806370, “Development of novel naphthalimide derivatives and their evaluation as potential melanoma therapeutics” (Eur J Med Chem, 2011).

Key:
[1] = tested on: Mus musculus; assay: Systemic toxicity in Swiss Webster mouse assessed as reduction in body weight at 10 mg/kg, ip administered daily for 28 days; design: scale not given: the % may be the effect or the level left; conditions: in vivo, 672 h
[2] = tested on: UACC-903; assay: Induction of apoptosis in human UACC-903 cells assessed as late apoptotic cells at 5 uM after 24 hrs using annexin-V-PE/7-AAD double staining by flow cytometry; type: functional
Method in brief: (§1)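 UACC 903 cells were exposed 24 h at 37 °C to 1, 5 or 25 µM, with DMSO as control. Cells were harvested, washed twice in cold PBS and resuspended at 1×10^6 cells/mL in binding buffer. They were stained with 7-AAD plus PE Annexin V for 20 min at room temperature in the dark and run by flow cytometry within 1 h. Gating: double-negative live, 7-AAD+ dead, Annexin V+/7-AAD− early apoptotic. Three separate experiments.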

[3] = tested on: UACC-903; assay: Induction of apoptosis in human UACC-903 cells assessed as non-viable cells at 1 uM after 24 hrs using annexin-V-PE/7-AAD double staining by flow cytometry; type: functional
Method in brief: as §1

[4] = tested on: UACC-903; assay: Induction of apoptosis in human UACC-903 cells assessed as late apoptotic cells at 25 uM after 24 hrs using annexin-V-PE/7-AAD double staining by flow cytometry; type: functional
Method in brief: as §1

[5] = tested on: UACC-903; assay: Antitumor activity against human UACC-903 cells xenografted in athymic Harlan Sprague-Dawley nude mouse assessed as reduction in tumor growth at 8.5 to 10 mg/kg, ip administered thrice per week for 24 days measured after 21 days; type: functional; conditions: dose mg/kg 8.5-10; route intraperitoneal
Method in brief: (§2)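 Female athymic nude mice, 4–6 weeks old, received 5×10^6 UACC 903 cells s.c. in DMEM/10% FBS above both rib cages. After six days they were randomized at 5 mice/group, 2 tumors/mouse. Dosing was i.p. Mon/Wed/Fri, with one arm dosed daily; controls got DMSO vehicle. Tumor dimensions (calipers, mm³) and body weight were recorded three times weekly.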

[6] = tested on: Mus musculus; assay: Systemic toxicity in Swiss Webster mouse assessed as mortality at 15 mg/kg, ip administered every day for 28 days; type: organism-based; design: dose 15 mg/kg, route intraperitoneal; conditions: in vivo, 672 h
Method in brief: (§3)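 Swiss Webster mice, n = 4 per group, dosed i.p. once daily for 28 days at 5, 7.5, 10 or 15 mg/kg body weight. Body weight recorded twice per week; deaths noted over the dosing period.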

[7] = tested on: UACC-903; assay: Cytotoxicity against human UACC-903 cells after 24 hrs by MTS assay; type: functional, cell-based; conditions: UACC-903, 24 h
Method in brief: (§4)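 Cells in DMEM with 10% FBS at 37 °C and 5% CO2 were plated at 5×10^3 per well and grown 24 h. They were then exposed 24 or 72 h to 0.5, 1, 5, 10, 25 and 50 µM, with final DMSO 0.5% and DMSO controls. MTS/PMS was added for 4 h at 37 °C. A492 was read with the medium blank subtracted and expressed as % of control. IC50 was taken from three independent experiments (mean ± S.E.).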

[8] = Cytotoxicity against human 1205 Lu cells after 24 hrs by MTS assay; type: functional, cell-based
Method in brief: as §4

[9] = tested on: UACC-903; assay: Induction of apoptosis in human UACC-903 cells assessed as early apoptotic cells at 5 uM after 24 hrs using annexin-V-PE/7-AAD double staining by flow cytometry; type: functional
Method in brief: as §1

[10] = Cytotoxicity against human SK-MEL-37 cells after 24 hrs by MTS assay; type: functional, cell-based
Method in brief: as §4

[11] = tested on: SK-MEL-37 (Homo sapiens); assay: Cytotoxicity against human SK-MEL-37 cells assessed as decrease in cell viability after 72 hrs by MTS assay
[12] = tested on: UACC-903; assay: Induction of apoptosis in human UACC-903 cells assessed as viable cells at 5 uM after 24 hrs using annexin-V-PE/7-AAD double staining by flow cytometry; type: functional; conditions: UACC-903, 24 h, read-out: Activity
Method in brief: as §1

[13] = Cytotoxicity against human SK-MEL-37 cells after 72 hrs by MTS assay; type: functional, cell-based
Method in brief: as §4

[14] = tested on: UACC-903; assay: Induction of apoptosis in human UACC-903 cells assessed as non-viable cells at 25 uM after 24 hrs using annexin-V-PE/7-AAD double staining by flow cytometry; type: functional
Method in brief: as §1

[15] = tested on: UACC-903; assay: Induction of apoptosis in human UACC-903 cells assessed as early apoptotic cells at 1 uM after 24 hrs using annexin-V-PE/7-AAD double staining by flow cytometry; type: functional
Method in brief: as §1

[16] = tested on: UACC-903; assay: Induction of apoptosis in human UACC-903 cells assessed as viable cells at 25 uM after 24 hrs using annexin-V-PE/7-AAD double staining by flow cytometry; type: functional; conditions: UACC-903, 24 h, read-out: Activity
Method in brief: as §1

[17] = tested on: 1205Lu; assay: Cytotoxicity against human 1205 Lu cells assessed as decrease in cell viability after 24 hrs by MTS assay; type: functional, cell-based
Method in brief: as §4

[18] = Cytotoxicity against human A375-S2 cells after 72 hrs by MTS assay; type: functional, cell-based; conditions: A375-S2, 72 h
Method in brief: as §4

[19] = tested on: Mus musculus; assay: Systemic toxicity in Swiss Webster mouse assessed as weight loss at 10 mg/kg, ip administered every day for 28 days; type: organism-based; design: dose 10 mg/kg, route intraperitoneal; conditions: in vivo, 672 h
Method in brief: as §3

[20] = tested on: Mus musculus; assay: Systemic toxicity in athymic Harlan Sprague-Dawley nude mouse xenografted with human UACC-903 cells assessed as reduction in body weight at 8.5 to 10 mg/kg, ip administered thrice a week for 24 days; type: organism-based; design: dose 8.5-10 mg/kg, route intraperitoneal; conditions: in vivo, 576 h
Method in brief: as §2

[21] = tested on: UACC-903; assay: Cytotoxicity against human UACC-903 cells assessed as decrease in cell viability after 72 hrs by MTS assay; type: functional, cell-based
Method in brief: as §4

[22] = tested on: Mus musculus; assay: Systemic toxicity in Swiss Webster mouse assessed as mortality at 10 mg/kg, ip administered every day for 28 days; type: organism-based; design: dose 10 mg/kg, route intraperitoneal; conditions: in vivo, 672 h
Method in brief: as §3

[23] = tested on: 1205Lu; assay: Cytotoxicity against human 1205 Lu cells assessed as decrease in cell viability after 72 hrs by MTS assay; type: functional, cell-based
Method in brief: as §4

[24] = tested on: A375-S2; assay: Cytotoxicity against human A375-S2 cells assessed as decrease in cell viability after 72 hrs by MTS assay; type: functional, cell-based
Method in brief: as §4

[25] = tested on: A375-S2; assay: Cytotoxicity against human A375-S2 cells assessed as decrease in cell viability after 24 hrs by MTS assay; type: functional, cell-based
Method in brief: as §4

[26] = tested on: UACC-903; assay: Cytotoxicity against human UACC-903 cells assessed as decrease in cell viability after 24 hrs by MTS assay; type: functional, cell-based
Method in brief: as §4

[27] = tested on: UACC-903; assay: Induction of apoptosis in human UACC-903 cells assessed as late apoptotic cells at 1 uM after 24 hrs using annexin-V-PE/7-AAD double staining by flow cytometry; type: functional
Method in brief: as §1

[28] = tested on: UACC-903; assay: Cytotoxicity against human UACC-903 cells after 72 hrs by MTS assay; type: functional, cell-based; conditions: UACC-903, 72 h
Method in brief: as §4

[29] = tested on: SK-MEL-37 (Homo sapiens); assay: Cytotoxicity against human SK-MEL-37 cells assessed as decrease in cell viability after 24 hrs by MTS assay
[30] = tested on: Mus musculus; assay: Systemic toxicity in athymic Harlan Sprague-Dawley nude mouse xenografted with human UACC-903 cells assessed as mortality at 10 mg/kg, ip administered daily for 28 days; type: organism-based; design: dose 10 mg/kg, route intraperitoneal; conditions: in vivo, 672 h
[31] = tested on: UACC-903; assay: Induction of apoptosis in human UACC-903 cells assessed as increase in apoptotic cells after 24 hrs using annexin-V-PE/7-AAD double staining by flow cytometry; type: functional, cell-based
Method in brief: as §1

[32] = tested on: UACC-903; assay: Induction of apoptosis in human UACC-903 cells assessed as non-viable cells at 5 uM after 24 hrs using annexin-V-PE/7-AAD double staining by flow cytometry; type: functional
Method in brief: as §1

[33] = Cytotoxicity against human A375-S2 cells after 24 hrs by MTS assay; type: functional, cell-based; conditions: A375-S2, 24 h
Method in brief: as §4

[34] = tested on: UACC-903; assay: Induction of apoptosis in human UACC-903 cells assessed as early apoptotic cells at 25 uM after 24 hrs using annexin-V-PE/7-AAD double staining by flow cytometry; type: functional
Method in brief: as §1

[35] = tested on: UACC-903; assay: Induction of apoptosis in human UACC-903 cells assessed as viable cells at 1 uM after 24 hrs using annexin-V-PE/7-AAD double staining by flow cytometry; type: functional; conditions: UACC-903, 24 h, read-out: Activity
Method in brief: as §1

[36] = Cytotoxicity against human 1205 Lu cells after 72 hrs by MTS assay; type: functional, cell-based
Method in brief: as §4

SMILES: O=C1c2cccc3cc([N+](=O)[O-])cc(c23)C(=O)N1CCN=C=S
- Activity [1]: 10%
- Activity [2]: 11.9%
- Activity [3]: 1.39%
- Activity [4]: 18.6%
- growth inhibition (GI) [5]: 60%
- Activity [6]: Toxic
- IC50 [7]: 8.38 µM
- IC50 [8]: 5.82 µM
- Activity [9]: 22.2%
- IC50 [10]: 2.88 µM
- Activity [11]: Dose-dependent effect
- viability at 5 µM [12]: 64.7%
- IC50 [13]: 1.73 µM
- Activity [14]: 0.19%
- Activity [15]: 17.9%
- viability at 25 µM [16]: 1.4%
- Activity [17]: Dose-dependent effect
- IC50 [18]: 2.81 µM
- Activity [19]: Non-toxic
- Activity [20]: Non-toxic
- Activity [21]: Dose-dependent effect
- Activity [22]: Non-toxic
- Activity [23]: Dose-dependent effect
- Activity [24]: Dose-dependent effect
- Activity [25]: Dose-dependent effect
- Activity [26]: Dose-dependent effect
- Activity [27]: 7.83%
- IC50 [28]: 5.5 µM
- Activity [29]: Dose-dependent effect
- Activity [30]: Non-toxic
- Activity [31]: Dose-dependent effect
- Activity [32]: 1.23%
- IC50 [33]: 7.88 µM
- Activity [34]: 79.8%
- viability at 1 µM [35]: 72.9%
- IC50 [36]: 3.91 µM
